UPR XBP1 act = adaptive UPR (XBP1) activation. 330,000 compounds, 0.33% hits. CHO-XBP1 luciferase reporter, IRE1-XBP1 UPR activation, luminescence; percent of tunicamycin response, DMSO as zero. activation, % at 20 µM;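 active = versus positive control, 20 µM dose yields 30% or more activation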;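 note: 100% = tunicamycin at 10 µg/mL and 0% = DMSO only wells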
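Signal: luciferase luminescence; Assay system: CHO-XBP1 luciferase reporter cells; Amount: one thousand reporter cells per well; Dosing: 20 µM single concentration, DMSO 1%; Benchmarks: high control tunicamycin 10 µg/mL final, low control DMSO vehicle only; Schedule: 6 h compound exposure at 37 °C, 5% CO2; Evaluation: percent activation relative to tunicamycin reference.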
UPR CHOP act = apoptotic UPR (CHOP) activation; CHO-CHOP luciferase reporter, luminescence; percent of tunicamycin response over DMSO baseline; activation, % at 10 µM; 330,000 compounds, 0.34% hits;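 active = at 10 µM dose, activation of 40% or more, normalized to positive control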;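 note: 100% = tunicamycin at 10 µg/mL and 0% = DMSO alone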
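Dosing – one dose, 10 µM in 0.5% DMSO · System – CHO-CHOP cells, stable luciferase reporter of PERK-eIF2a-CHOP signalling · Input – 500 cells/well · Control set – tunicamycin 10 µg/mL final as positive, DMSO-only wells as negative · Timing – 6 h compound treatment, 37 °C · Measure – % activation vs tunicamycin · Technique – luminescence read with Steady-Glo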
GAA850 FXN act = increases GAA850 frataxin promoter reporter activity; activation, % at 6 µM; HEK293 lucGAA850 FXN promoter luciferase reporter, 24 h; percent of 10 µM SAHA response; 360,000 compounds, 0.56% hits;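 active = activation above the average of all compounds screened plus 3 SD, cutoff fixed separately per campaign, cut at about 7.5% in these data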;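 note: 0% = DMSO wells and 100% = 10 µM SAHA wells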
CHOP inhibitor = inhibitors of CHOP induction in ER stress response | CHO-K1 CHOP-promoter luciferase, tunicamycin-induced, 15-18 h | inhibition, % at 10 µM | 220,000 compounds, 3.8% hits | AID 2732;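 active = compounds that reduced the stress-induced luciferase reporter signal by more than about 70% of percent inhibition, limit read from the data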;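 note: 0% = tunicamycin plus vehicle and 100% = wells without tunicamycin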
Numbers without * were called inactive; · = not tested or not shown. Shown is part of a subset that was picked to be rich in hits.

SMILES	UPR XBP1 act	UPR CHOP act	GAA850 FXN act	CHOP inhibitor
Cc1cnc(NC(=O)C2(C)CCN2C(=O)C(C)C)s1 (configuration not stated)	·	·	0	·
O=C(Nc1ccccc1)Nc1nnc(SCc2ccc(Cl)cc2)s1	-2	0	1	90*
O=C(O)c1cc([N+](=O)[O-])c(Sc2nc3ccccc3[nH]2)c([N+](=O)[O-])c1	-4	-1	0	·
C[C@H]1CN([C@@H](C)CO)C(=O)CCCn2cc(nn2)CO[C@@H]1CN(C)C(=O)Nc1cccc(Oc2ccccn2)c1	·	·	0	·
Cc1ccc(NC(=O)Nc2nnc(Cc3ccc([N+](=O)[O-])cc3)s2)cc1	3	7	-1	76*
CCOc1cc2c(cc1C(C)(C)C)NC(=O)CS2	0	-2	-1	85*
COc1cccc(-c2nc3ccccc3s2)c1	-4	2	3	73*
COc1ccc(/C=N/NC(=O)c2ccc(COc3ccccc3Cl)o2)c(OC)c1C	7	12	0	87*
O=C1N(Nc2ccccc2)C(c2ccc(Br)cc2)C12CCCC2 (configuration not stated)	-1	-2	0	94*
CCCCCc1cc(=O)oc2c(C(CCN3CCCCC3)c3ccc(OC)cc3)c(OC)cc(OC)c12 (configuration not stated)	10	6	-1	72*
COc1ccc(-c2onc3ccc(Cl)cc23)cc1	2	3	1	79*
OC[C@@H]1CN(Cc2cccc3ccccc23)C[C@H](n2cnc3c(NCc4ccco4)ncnc32)O1	·	·	-6	·
CC1CCN(c2nc3c(c(=O)n(C)c(=O)n3C)n2CCSc2nc3ccccc3s2)CC1	4	5	6	76*
CCC(=O)NC(c1ccco1)c1cc(Br)c2cccnc2c1O (configuration not stated)	·	·	-5	·
COc1cc(C)ccc1S(=O)(=O)NC(=O)C1(C)CCN1C(=O)Cc1ccc(C(C)(C)C)cc1 (configuration not stated)	·	·	0	·
COc1cc(C(=O)OCC(=O)Nc2c(F)cccc2F)cc(OC)c1C	-4	-1	0	94*
COCCn1c(SCC(=O)Nc2ccc(OC)cc2)nc2c(oc3ccccc32)c1=O	21	3	·	48
COc1cc(Br)cc(/C=C/c2ccc3cccc(O)c3n2)c1OC	5	1	-1	·
Cc1nn(S(=O)(=O)c2ccc(Cl)cc2)c(C)c1Sc1ccc([N+](=O)[O-])cc1	·	·	-2	85*
O=C(Nc1cccc(NC(=O)c2cccs2)c1)c1ccc(Br)o1	-6	-1	0	·
COCCn1c(-c2ccc(OC(F)(F)C(F)C(F)(F)F)cc2)nc2c1c(=O)[nH]c(=O)n2CC(C)C (configuration not stated)	-2	-2	4	73*
O=C(Nc1ccccc1[N+](=O)[O-])OCC=Cc1ccccc1	·	·	2	·
CN=c1scc(-c2cccs2)n1/N=C/c1ccccc1O	-6	-10	-14	94*
CN=C1SC(CC(=O)Nc2ccccc2F)C(=O)N1C (configuration not stated)	0	-1	-1	10
COc1ccc(O)c(/C=N/Nc2nc(C)cc(-c3ccccc3)n2)c1	-2	6	0	·
SMILES	UPR XBP1 act	UPR CHOP act	GAA850 FXN act	CHOP inhibitor
CCCCCCOc1ccc(N2C(=O)CC(N3CCN(CCN=CC4C(=O)CC(C)(C)CC4=O)CC3)C2=O)cc1 (configuration not stated)	-2	1	2	71*
O=C(O)Cn1cc(/C=C/[N+](=O)[O-])c2ccccc21	0	-1	-1	-16
Cc1ccc(S(=O)(=O)NC2CCCCC2)cc1	-1	2	0	·
N#Cc1nc(COc2ccc(Br)cc2)oc1N1CCN(Cc2ccccc2)CC1	·	·	2	74*
COc1ccc(CN2CCC2(C)C(=O)NCc2ccc3c(c2)OCO3)c2ccccc12 (configuration not stated)	·	·	4	·
COc1ccc(-c2noc(CCCC(=O)Nc3ccc(C(N)=O)cc3)n2)cc1	-2	-5	-9	82*
C=CCOc1ccc(/C=C2\SC(=S)N(C(C(=O)O)c3ccccc3)C2=O)cc1 (configuration not stated)	·	·	2	90*
O=[N+]([O-])c1ccc(N/N=C\c2ccccc2OCc2ccccc2)cc1	0	2	1	76*
CCOC(=O)c1ccc(COC(=O)c2ccc3c(c2)-c2ccccc2C3=O)cc1	-4	0	2	11
C[C@H](NC(=O)OC(C)(C)C)c1nnc(SCC(=O)Nc2cccc(Cl)c2)o1	-4	2	1	·
CC(=O)c1c(C)[nH]c(C(=O)COc2cc(C)ccc2C(C)C)c1C	-4	4	-6	83*
Oc1ccc(/C=C/c2nc(-c3ccccc3O)n(-c3ccccc3)n2)cc1	4	3	-1	90*
CC1=CC2=NC(=O)/C(=C/c3cccs3)C(=N)N2O1	2	3	3	2
Cn1c(SCc2ccccc2)nc(C(F)(F)F)cc1=O	2	-2	3	29
CC1C(c2ccccc2)N(C)C(c2ccccc2)CC1(O)c1ccccc1 (configuration not stated)	5	-1	2	85*
COc1ccc([C@@H]2[C@@H]3C(=O)N(C(C)(C)C)C(=O)[C@@H]3[C@]3(Cc4ccc(Cl)cc4)C(=O)N(c4ccc(Br)cc4)C(=O)N23)cc1	2	0	-4	·
Cc1ccc(Cl)cc1-c1cc(C(=O)N2CCc3ccccc3C2)[nH]n1	·	·	1	·
O=[N+]([O-])c1cc(C(F)(F)F)ccc1NCCCCNS(=O)(=O)c1ccc(Cl)cc1	-1	-1	-1	47
O=S1(=O)N[C@@H](Cc2ccccc2)COc2ccc(Cl)cc21	·	·	1	·
Cc1cc2ccccc2n1CCNC(=O)Cc1cccc2ccccc12	-6	-1	-5	71*
c1ccc(OCc2noc(CN3CC[C@@H]4CCCC[C@H]4C3)n2)cc1	1	0	-1	75*
CC(C)(C)OC(=O)CNC(=O)c1[nH]cnc1C(=O)Nc1ccc(CNC(=O)OC(C)(C)C)cc1	-2	4	-8	48
O=C(c1ccc(COc2ccccc2Cl)o1)N1N=C(C(F)F)CC1(O)C(F)F (configuration not stated)	-3	0	1	75*
CCc1nc2ccc(C(=O)NCC3CCCCC3)cn2c1N(C)Cc1ccc(OC)cc1	·	·	-3	·
O=C(Nc1ccc(Cl)cc1Cl)NC1CCN(S(=O)(=O)c2ccc(F)cc2)CC1	4	-1	0	81*
SMILES	UPR XBP1 act	UPR CHOP act	GAA850 FXN act	CHOP inhibitor
Cc1cccc(CN2CCC(n3nccc3NC(=O)CCCc3ccccc3)CC2)c1	·	·	-3	·
C(=N\n1cnc2ccccc21)/c1cccnc1	2	1	2	-19
C[C@@H]1CCCCO[C@@H](CN(C)S(=O)(=O)c2cn(C)cn2)[C@@H](C)CN([C@H](C)CO)C(=O)c2cc(NC(=O)Nc3ccc(C(F)(F)F)cc3)ccc2O1	·	·	0	·
O=[N+]([O-])c1cc(C(F)(F)F)ccc1NCCNC(=S)Nc1ccc(Cl)cc1	6	2	6	86*
O=[N+]([O-])c1cc([N+](=O)[O-])c2cccnc2c1Oc1ccccc1O	·	·	2	86*
COc1ccc(NC(=O)C2(C)Cc3c(-c4cccc(C(N)=O)c4)ccnc3O2)cc1 (configuration not stated)	·	·	-3	·
c1ccc(-c2noc(CN3CCN(c4ccccc4)CC3)n2)cc1	-1	1	0	86*
Cc1[nH]c2ccc(F)cc2c1CCN(Cc1ccco1)C(=S)NC(C)(C)C	-5	4	-2	81*

Compound activity as filed in PubChem BioAssay.
